Source: PubChem BioAssay
TPT1 inh: Candida albicans TPT1 enzyme inhibitors, primary screen, biochemical, fluorescence polarization. 0.81% of 300,000 active. inhibition, % at 5 µM. tRNA 2'-phosphotransferase TPT1 (Candida albicans SC5314). recombinant caTPT1, FP RNA substrate dephosphorylation;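 active = inhibition above the mean of all tested compounds plus 3 SD, set per screening campaign, cut at about 24% in these data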;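 note: plate controls were DMSO alone for no effect and ferristatin control at 100 nM for full effect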
Rev-erbA mod: modulators of Rev-erb alpha DNA binding, primary screen, biochemical, FITC-DNA, fluorescence polarization, uHTS; 0.79% of 370,000 active; activity, % at 10 µM; AID 1259318, 2017; Nuclear receptor subfamily 1 group D member 1 (Homo sapiens), P20393; Rev-erbα–FITC-DNA binding, 90 min;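 active = activity above about 14%, limit read from the data; passing the limit was not always enough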;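 note: 0% = DMSO wells with 35 nM protein and 100% = DMSO wells with 750 nM protein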
HNF4A DNA FP: change in binding of human HNF4A to DNA, primary screen, biochemical, fluorescence polarization, FITC-DNA; 1 h; activity change, % at 10 µM; 0.3% of 360,000 active; in the data active = activity change above about 30%, passing the limit was not always enough
CSN inh: inhibitors of CSN-mediated cullin deneddylation, primary screen, biochemical, fluorescence polarization, uHTS; COP9 signalosome complex subunit 5 (Homo sapiens), Q92905; Purified CSN, SCF-Nedd8-OG deneddylation; inhibition, % at 12.5 µM; 0.38% of 360,000 active;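 active = pattern-corrected inhibition above about 35%, with an unprinted fluorescence ratio check between 0.5 and 1.5, limit read from the data, passing the limit was not always enough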;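 note: 0% = enzyme with substrate and 100% = substrate without enzyme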
Target sequence (Q92905 whole entry, looked up, one chain of several): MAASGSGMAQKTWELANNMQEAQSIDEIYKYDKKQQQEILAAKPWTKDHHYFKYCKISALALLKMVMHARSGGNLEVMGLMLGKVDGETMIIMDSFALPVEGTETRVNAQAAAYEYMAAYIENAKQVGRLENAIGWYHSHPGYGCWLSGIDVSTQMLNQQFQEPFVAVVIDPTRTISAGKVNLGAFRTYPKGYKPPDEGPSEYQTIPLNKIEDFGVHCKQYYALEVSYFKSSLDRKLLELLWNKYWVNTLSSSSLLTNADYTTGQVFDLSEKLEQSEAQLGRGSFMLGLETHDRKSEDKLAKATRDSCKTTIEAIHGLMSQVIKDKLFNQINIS
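Assay system: HEK293T-derived human Csn5 enzyme; quantity: 0.24 nM enzyme; medium: Tris/NaCl/DTT buffer, pH 7.5; also added: substrate SCFSkp2-Nedd8OG, 10 nM; doses: 12.5 µM compound; schedule: 90 min reaction at room temperature; signal: FP; read-out: % inhibition of substrate cleavage by Csn5; benchmarks: substrate-only high control, full reaction low control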
The depositor's hits bear a star; / = no result given. A selection: hits, their analogues and other compounds. The true share with any hit is near 1.7%.

SMILES | TPT1 inh | Rev-erbA mod | HNF4A DNA FP | CSN inh
N#Cc1cccc(S(=O)(=O)NCCOc2ccccc2F)c1 | / | 4 | -2 | -8
O=C1/C(=C/c2cccc(O)c2)SC(=S)N1CC1CCCO1 (centres undefined) | -3 | 4 | 2 | 7
CC(=O)[C@@]12O[C@](C)(c3ccccc3)O[C@@H]1CC1C3CCC4=CC(=O)CC[C@]4(C)C3CC[C@@]12C (some centres undefined) | / | 2 | / | /
Cc1cc2cc3c(cc2nc1SCC(=O)N1c2ccccc2CC1C)OCO3 (centres undefined) | -5 | 7 | 3 | -2
C[C@H]1CN(S(=O)(=O)C(C)(C)C)[C@H](CCO)/C1=C\CCO | / | -1 | / | /
c1ccc2c(CN3CCOCC3)c3ccccc3c(CN3CCOCC3)c2c1 | -7 | -1 | 32* | -4
COc1ccc(-c2nc3ccc(N4CCCC4)cc3c(=O)[nH]2)cc1OC | 0 | -28 | 7 | 113*
Cc1ccc(NC(=S)Nc2cccc3cnccc23)cc1C | 2 | -2 | 6 | 37*
COc1ccc(-c2noc(COc3ccc(C)c(C)c3)n2)cc1OC | 4 | -2 | 0 | 2
COc1cccc(C(=O)Nc2cccc(-c3nnc(-c4ccco4)o3)c2)c1 | 1 | 0 | 4 | 7
C#CCOCCOCCOCCNc1nc(N2CCN(C(=O)CCCCCCCCCCNC(=O)[C@H](CCCCN)n3cc(C[C@@H](C)CC)nn3)CC2)nc(N2CCN(C(=O)CCCCCCCCCCNC(=O)[C@H](CCCCN)n3cc(C[C@@H](C)CC)nn3)CC2)n1 | -1 | / | 187 | 106*
Cc1ccccc1Cn1c2ccccc2c2cnn(CC(=O)NCc3ccccn3)c(=O)c21 | -5 | 4 | 3 | -4
O=C(CCl)Nc1ccc(C(=O)NCC2COc3ccccc3O2)cc1 (centres undefined) | / | 3 | / | /
Nc1nc(SCC(=O)NCC2CCCO2)[nH]c(=O)c1NC(=O)c1ccco1 (centres undefined) | -1 | 0 | 3 | 46*
COc1ccccc1Cn1c(=S)[nH]c2ccc(F)cc2c1=O | -1 | 7 | 2 | -2
O=C(NCc1ccccc1)[C@@H]1CCCN1C(=O)[C@H]1CCCN1C(=O)C1CCCCC1 | / | -1 | / | /
COc1ccc2[nH]cc(CCNS(=O)(=O)c3ccccc3)c2c1 | 5 | 2 | 0 | 60*
O=C(CN1CCN(S(=O)(=O)c2cccc(F)c2)CC1)Nc1ccnn1C1CCCC1 | / | -8 | -2 | -5
COc1cc2cc(C(=O)NCCc3ccccc3)[nH]c2cc1OC | / | -4 | 0 | 6
CN1/C(=C\C=N\NC(=O)c2ccc(O)cc2)C(C)(C)c2ccccc21 | -13 | -2 | 38* | 33
CC(C)c1nc2sc3c(SCC(=O)NCc4ccco4)ncnc3c2c2c1CCC2 | 8 | 8 | -23 | 46*
CO/N=C\Cc1oc(=O)c(NC(=O)c2ccccc2)cc1C(=O)OC | 8 | 5 | 2 | -11
O=C(Nc1ccc2c(c1)OCO2)NC1CCN(S(=O)(=O)c2ccc(F)cc2)CC1 | / | -3 | / | /
Cc1ccc2c(c1)N(Cc1ccc([N+](=O)[O-])cc1)C=NS2(=O)=O | -1 | -1 | 1 | -2
CC(=O)NS(=O)(=O)c1ccc(NC(=S)NC(=O)c2ccco2)cc1 | -5 | 4 | 14 | 93*
SMILES | TPT1 inh | Rev-erbA mod | HNF4A DNA FP | CSN inh
O=C(COC(=O)CCNS(=O)(=O)c1ccc(Cl)cc1)Nc1ccccc1OC(F)F | / | 2 | 40* | -2
O=C1NC(=Nc2ccccc2)S/C1=C/c1cccs1 | -1 | -8 | 64* | -1
COc1cc(/C=C2\SC(=S)N(NC(=O)c3ccccc3OC)C2=O)ccc1O | / | 9 | 48* | 5
COc1ccc(-c2cc(C(=O)NN=Cc3ccccc3F)[nH]n2)cc1 | / | -8 | / | /
COc1ccc(Br)cc1C(=O)Nc1cccc(-c2nnc(-c3ccco3)o2)c1 | 0 | 6 | 49* | 115*
CCOC(=O)C1=CCN(S(=O)(=O)c2ccccc2)C1c1ccccc1 (centres undefined) | / | -1 | -1 | 121*
Cc1cc(/C=c2/sc3nc4ccccc4n3c2=O)c(C)n1-c1ccccn1 | 5 | 0 | 7 | 4
CCOC(=O)Cc1csc2nc(-c3ccccc3)cn12 | / | -5 | / | /
N#Cc1c(-c2ccco2)cc(-c2cccnc2)nc1N | 2 | -7 | -8 | 21
